Measured values taken from ChEMBL document CHEMBL3108742, “Structurally diverse low molecular weight activators of the mammalian pre-mRNA 3' cleavage reaction” (Bioorg Med Chem, 2014).
One block for each molecule: values may come before it. Calls of active or inactive are those of the source. No cut-off for these calls is given here.

Legend:
HeLa [1] = experiment: Induction of [alpha-32P]-UTP-labeled Simian virus 40 late pre-mRNA 3' cleavage at 25 to 200 uM treated with 3' cleavage factors from human HeLa cell nuclear extract after 2 hrs by PAGE analysis; type: cell-based; settings: Betapolyomavirus macacae
Summary of the method: (§1)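 Radiolabeled substrate (1–5 nM) derived from the SV40 late poly(A) signal was incubated with DEAE-sepharose CPSF, CstF and CFm fractions from HeLa nuclear extract. Test agent replaced 50 mM creatine phosphate. Reaction mix contained tRNA, 2 mM EDTA, 2 mM 2′-dATP, 2.5% polyvinyl alcohol and 10 mM HEPES pH 7.9, run at 30 °C for 2 h. Products were Proteinase K-digested, extracted, precipitated and resolved by 6% denaturing PAGE.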

HeLa [2] = experiment: Induction of [alpha-32P]-UTP-labeled Simian virus 40 late pre-mRNA 3' cleavage at 1 mM treated with 3' cleavage factors from human HeLa cell nuclear extract after 2 hrs by PAGE analysis; type: cell-based; settings: Betapolyomavirus macacae; summary of the method: as §1
HeLa [3] = experiment: Induction of [alpha-32P]-UTP-labeled Simian virus 40 late pre-mRNA 3' cleavage at 200 nM treated with 3' cleavage factors from human HeLa cell nuclear extract after 2 hrs by PAGE analysis in presence of protein tyrosine phosphatase; type: cell-based; settings: Betapolyomavirus macacae
HeLa [4] = experiment: Induction of [alpha-32P]-UTP-labeled Simian virus 40 late pre-mRNA 3' cleavage at 200 nM treated with 3' cleavage factors from human HeLa cell nuclear extract after 2 hrs by PAGE analysis in presence of calf intestinal alkaline phosphatase; type: cell-based; settings: Betapolyomavirus macacae
Protein phosphatase 1D = biological target: T1, Protein phosphatase 1D (Homo sapiens, UniProt O15297); experiment: Inhibition of N-terminal His-tagged human PPM1D (1 to 420) assessed as phosphoric acid release after 30 mins
T1 sequence (O15297 whole entry): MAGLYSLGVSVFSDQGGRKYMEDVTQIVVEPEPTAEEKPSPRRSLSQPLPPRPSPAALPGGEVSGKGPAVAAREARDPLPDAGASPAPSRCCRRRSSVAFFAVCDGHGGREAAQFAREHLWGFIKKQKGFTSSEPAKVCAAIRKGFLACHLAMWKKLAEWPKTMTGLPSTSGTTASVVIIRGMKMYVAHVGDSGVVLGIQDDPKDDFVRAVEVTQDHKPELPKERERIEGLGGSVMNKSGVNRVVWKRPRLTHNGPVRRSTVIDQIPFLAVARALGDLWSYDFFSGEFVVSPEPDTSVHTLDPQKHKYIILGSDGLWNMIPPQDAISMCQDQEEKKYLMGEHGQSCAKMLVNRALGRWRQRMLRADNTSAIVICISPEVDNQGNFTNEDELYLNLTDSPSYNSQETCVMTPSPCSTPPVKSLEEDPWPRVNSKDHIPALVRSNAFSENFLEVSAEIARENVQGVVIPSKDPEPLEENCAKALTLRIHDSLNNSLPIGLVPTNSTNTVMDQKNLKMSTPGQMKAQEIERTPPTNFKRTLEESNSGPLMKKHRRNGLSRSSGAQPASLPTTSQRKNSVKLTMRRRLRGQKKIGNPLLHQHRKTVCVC

HeLa [5] = experiment: Induction of [alpha-32P]-UTP-labeled Simian virus 40 late pre-mRNA 3' cleavage at 200 nM treated with 3' cleavage factors from human HeLa cell nuclear extract after 2 hrs by PAGE analysis; type: cell-based; settings: Betapolyomavirus macacae; summary of the method: as §1
HeLa [6] = experiment: Induction of [alpha-32P]-UTP-labeled Simian virus 40 late pre-mRNA 3' cleavage at >= 100 uM treated with 3' cleavage factors from human HeLa cell nuclear extract after 2 hrs by PAGE analysis relative to control; type: cell-based; settings: Betapolyomavirus macacae; summary of the method: as §1
[7] = Inhibition of ABI2 (unknown origin) at 3 uM relative to control; set-up: scale not given: the % may be the effect or the level left
[8] = Inhibition of ABI2 (unknown origin)
[9] = Inhibition of ABI1 (unknown origin)
HeLa [10] = experiment: Induction of [alpha-32P]-UTP-labeled Simian virus 40 late pre-mRNA 3' cleavage at 50 mM treated with 3' cleavage factors from human HeLa cell nuclear extract after 2 hrs by PAGE analysis; type: cell-based; settings: Betapolyomavirus macacae
Summary of the method: (§2)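 Partially purified HeLa nuclear extract cleavage factors (DEAE fractions CPSF, CstF, CFm; ammonium sulfate-concentrated, dialyzed against 20 mM Na-HEPES pH 7.9 buffer) incubated with radiolabeled SV40 late poly(A) signal substrate (1–5 nM). Reaction mix: tRNA 0.1 mg/mL, 2 mM EDTA, 2 mM 2'-dATP, 2.5% polyvinyl alcohol, 10 mM HEPES pH 7.9, 25 mM ammonium sulfate, activator replacing creatine phosphate. Run 2 h at 30 °C; Proteinase K treatment, 6% denaturing gel.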

HeLa [11] = experiment: Induction of [alpha-32P]-UTP-labeled Simian virus 40 late pre-mRNA 3' cleavage treated with 3' cleavage factors from human HeLa cell nuclear extract after 2 hrs by PAGE analysis; type: cell-based; settings: Betapolyomavirus macacae; summary of the method: as §2

Compound: N=C(N)NCCC[C@H](N)C(=O)Nc1ccc2ccccc2c1
Activity (HeLa [1]): Active

Compound: N=C(N)NCCC[C@H](N)C(=O)Nc1cnc2ccccc2c1
Activity (HeLa [2]): inactive

Compound: C[N+](C)(C)CCOP(=O)(O)O
Activity (HeLa [2]): inactive

Compound: N=C(N)NCCC[C@@H](C(=O)Nc1ccc2ccccc2c1)N1CCOCC1
Activity (HeLa [1]): Active

Compound: CC(=O)N[C@@H](CCCC[N+](C)(C)C)C(=O)N[C@@H](COP(=O)([O-])O)C(=O)O
Activity (HeLa [2]): Active

Compound: N=C(N)NCCC[C@H](N)C(=O)Nc1ccccc1
Activity (HeLa [2]): inactive

Compound: N[C@@H](COP(=O)(O)O)C(=O)O
Activity (HeLa [2]): inactive

Compound: N=C(N)NCCC[C@H](N)C(=O)Nc1cccc2ccccc12
Activity (HeLa [2]): inactive

Ki (Protein phosphatase 1D): 150 nM
Compound: CC[C@H](C)[C@@H]1NC(=O)[C@H](Cc2ccc(OP(=O)(O)O)cc2)NC(=O)[C@H](CC(=O)O)NC(=O)[C@H](CCC(=O)O)N[C@H](C(N)=O)CSCC(=O)[C@H](Cc2ccccc2)NC(=O)[C@H](COP(=O)(O)O)NC1=O
Activity (HeLa [3]): Active
Activity (HeLa [4]): inactive
Activity (HeLa [5]): Active

Activity [7]: 15%
IC50 [8]: 70 nM
IC50 [9]: 60 nM
Compound: CC1=CC(=O)CC(C)(C)[C@@]1(O)/C=C/C(C)=C\C(=O)O [(+)-ABSCISIC ACID]
Activity (HeLa [6]): 10%

Compound: CN(CC(=O)O)C(=N)NP(=O)(O)O
Activity (HeLa [10]): Active

Compound: C[N+](C)(C)CCCOP(=O)(O)O
Activity (HeLa [11]): inactive

Compound: CCNC(=N)NCCC[C@H](N)C(=O)Nc1cccc2ccccc12
Activity (HeLa [2]): inactive

Compound: CN(C)CCOP(=O)(O)O
Activity (HeLa [11]): inactive

Compound: CNCCOP(=O)(O)O
Activity (HeLa [11]): inactive
